Reference: the M2OR odorant receptor database

These compounds were tested against T1, UniProt Q920P1. Conditions: stereoisomer not certain.
T1 sequence (whole entry): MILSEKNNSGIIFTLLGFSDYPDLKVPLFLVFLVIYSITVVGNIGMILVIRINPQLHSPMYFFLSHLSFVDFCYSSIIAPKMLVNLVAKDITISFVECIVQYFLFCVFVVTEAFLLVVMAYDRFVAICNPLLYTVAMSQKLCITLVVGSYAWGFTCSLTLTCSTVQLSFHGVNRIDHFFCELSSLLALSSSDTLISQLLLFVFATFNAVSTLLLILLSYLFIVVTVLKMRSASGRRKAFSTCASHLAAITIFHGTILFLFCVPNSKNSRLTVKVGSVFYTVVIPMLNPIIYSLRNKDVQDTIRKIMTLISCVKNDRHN
Procedure, shortened: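 Values were gathered from published papers (main text and supplementary material), with extra details requested from the original authors when needed, and checked for typos and inconsistencies. Each receptor–molecule pair is called responsive (active) if the original authors judged the measured signal statistically different from baseline, and non-responsive (inactive) otherwise. Assay methods varied by source, often transient mammalian cell-line luciferase assays. Recorded details include cell line, G-protein, co-transfected protein and tags.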

Structure (SMILES) | odorant receptor agonist call
CCc1ccc(O)c(OC)c1 | inactive
COc1cc(C=O)cc(OC)c1O | inactive
CC(C=O)Cc1ccc(C(C)(C)C)cc1 (centres undefined) | inactive
C=CCc1ccc(OCC)c(OC)c1 | inactive
